Screening results deposited in PubChem BioAssay by several laboratories.
VIM-2 inhibitor: blocks Pseudomonas aeruginosa VIM-2 metallo-beta-lactamase; purified VIM-2, nitrocefin hydrolysis, epi-absorbance fluorescence; inhibition, % at 5.6 µM; 290,000 compounds, 0.89% hits;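 active = inhibition above the mean of all tested compounds plus 3 SD, cutoff set per screening run, cut at about 7.5% in these data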;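 also: red hydrolysis product quenches plate fluorescence so inhibitors raise well fluorescence; 0% = enzyme with DMSO and 100% = DMSO without enzyme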
IMP-1 inh-1: blocks Pseudomonas aeruginosa IMP-1 metallo-beta-lactamase; purified IMP-1, nitrocefin hydrolysis, epi-absorbance fluorescence; inhibition, % at 5.6 µM; 290,000 compounds, 0.45% hits;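 active = inhibition above the mean plus 3 SD of all compounds in the same screening run, cut at about 4.5% in these data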;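 also: 0% = IMP-1 with DMSO and 100% = DMSO wells lacking enzyme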
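System: purified IMP-1 / Input: IMP-1 dispensed at 0.2 nM / Medium: 50 mM HEPES pH 7.1, 50 µM ZnSO4, 0.05% Brij 35 / Timing: 15 min enzyme–compound preincubation, then 25 min nitrocefin reaction, 25 °C / Technique: plate fluorescence quenching by hydrolysis product, ex 480/em 530 nm / Repeats: singlicate testing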
zfTRPN1 agonist: agonists of zebrafish TRPN1 channel. 220,000 compounds, 0.18% hits. HEK293 zebrafish TRPN1-YFP, Fluo-8 calcium fluorescence; 100% = response to 87 µM carbachol. activation, % at 3 µM;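 active = activation above its plate's cutoff, the mean activation of test wells on that plate plus 3 SD, cut at about 19% in these data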;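 also: 0% = DMSO alone and 100% = 87 µM carbachol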
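Material: zebrafish TRPN1-YFP in HEK293 cells. Doses: one dose of 3 µM, 0.3% DMSO. Incubation: dye 1 h 37 °C plus 30 min RT. Measured by: intracellular calcium fluorescence with Fluo-8.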
CRFBP-R2 block: blocks CRF-induced signaling of the CRF-BP/CRF-R2 complex. HEK293 CRF-R2/CRF-BP, CRF-induced calcium fluorescence. inhibition, % at 11.8 µM. 350,000 compounds, 0.59% hits;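 active = inhibition of the ligand-induced calcium signal above about 50% at the single tested concentration, limit read from the data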
TRPML3 ag: activates the human TRPML3 channel; HEK293 TRPML3-YFP, Fluo-8 calcium fluorescence; 100% = the carbachol control signal; activation, % at 3 µM; 220,000 compounds, 0.29% hits;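 active = activation above its plate's cutoff, the mean activation of the plate's test wells plus 3 SD, cut at about 12% in these data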;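 also: 0% = DMSO only wells and 100% = carbachol wells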
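Test system: TRPML3-YFP stable HEK293 cells. Doses: single point at 3 µM. Incubation: dye loading 1 h 37 °C then 30 min ambient, 125 s read. Signal: Fluo-8 calcium dye fluorescence, ex 470-495, em 515-575 nm. Measure: percent activation from peak-to-basal fluorescence ratio, scaled between DMSO and carbachol.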
CRFR2-BP ag: agonists of human CRF-binding protein/CRF-R2 receptor complex. HEK293 CRF-R2/CRF-BP, calcium dye fluorescence (FLIPR); percent of saturating CRF peptide response. activation, % at 13.2 µM. 350,000 compounds, 0.46% hits;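 active = activation of at least 50%, plus an integration ratio under a set limit after plate pattern correction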;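 also: plate controls were neutral control wells without compound for no effect and CRF at EC100 for full effect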
IMP-1 inh-2: blocks IMP-1 metallo-beta-lactamase in VIM-2 selectivity screen. shares compounds with VIM-2 inhibitor. purified IMP-1, nitrocefin hydrolysis, epi-absorbance fluorescence. inhibition, % at 5.6 µM. 1,300 tested, under 10 active. AID 1856; call rule not given here;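 also: 0% = enzyme with vehicle and 100% = vehicle without enzyme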
VIM-2 FRET ctr: counter-screen for VIM-2 inhibitors: epi-absorbance artifacts via FRET | shares compounds with VIM-2 inhibitor | purified VIM-2, CCF2 FRET substrate hydrolysis | inhibition, % at 5.6 µM | 1,300 compounds, 23% hits | AID 1857;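 active = inhibition above the mean of all tested compounds plus 3 SD, cut at about 19% in these data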;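 also: 0% = VIM-2 plus DMSO and 100% = no enzyme wells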
TEM-1 inh: selectivity counter-screen for VIM-2 inhibitors: E. coli TEM-1 inhibitors; shares compounds with VIM-2 inhibitor; Purified TEM-1, nitrocefin hydrolysis, epi-absorbance fluorescence; inhibition, % at 5.6 µM; 1,300 compounds, 3% hits;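 active = inhibition above that campaign's mean inhibition plus 3 SD, cut at about 0.46% in these data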;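 also: 0% = TEM-1 with DMSO and 100% = TEM-1 with 100 µM potassium clavulanate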
Target sequence (P62593 whole entry, looked up): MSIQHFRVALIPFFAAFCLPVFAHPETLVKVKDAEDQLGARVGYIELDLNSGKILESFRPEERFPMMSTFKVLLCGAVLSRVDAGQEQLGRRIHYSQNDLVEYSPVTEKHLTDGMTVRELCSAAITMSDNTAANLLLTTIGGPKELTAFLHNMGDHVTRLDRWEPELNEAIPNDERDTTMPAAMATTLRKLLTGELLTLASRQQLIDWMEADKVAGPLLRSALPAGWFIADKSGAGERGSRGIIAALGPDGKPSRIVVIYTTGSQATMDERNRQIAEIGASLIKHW
VIM-2 inh conf: confirmation of P. aeruginosa VIM-2 metallo-beta-lactamase inhibitors; shares compounds with VIM-2 inhibitor; purified VIM-2, nitrocefin hydrolysis, epi-absorbance; inhibition, % at 5.6 µM; 1,300 compounds, 96% hits; AID 2187;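 active = inhibition of the VIM-2 beta-lactamase enzyme above about 11% from the earlier first-round screen, limit read from the data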;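 also: 0% = VIM-2 with DMSO and 100% = buffer wells without enzyme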
* hit, by the source's call; . = no result shown. A selection: hits, their analogues and other compounds. The true share with any hit is near 2.1%.

SMILES	VIM-2 inhibitor	IMP-1 inh-1	zfTRPN1 agonist	CRFBP-R2 block	TRPML3 ag	CRFR2-BP ag	IMP-1 inh-2	VIM-2 FRET ctr	TEM-1 inh	VIM-2 inh conf
COc1ccccc1C(=O)NCCC(=O)OCC(=O)Nc1ccc(S(N)(=O)=O)cc1	.	.	.	8	.	0	.	.	.	.
O=C(c1cc2cc(Cl)ccc2oc1=O)N1CCOCC1	0	1	-1	-17	1	0	.	.	.	.
O=C(O)c1c(C(=O)O)c(-c2ccc(Br)cc2)n2c1CSC2	43*	1	.	-11	.	0	0	68*	-6	50*
Cc1cc(OC(=O)c2ccccc2Br)c([N+](=O)[O-])c(=O)[nH]1	-3	-3	.	12	.	-3	.	.	.	.
O=C1CCc2cc(NS(=O)(=O)c3ccc(Cl)cc3)cc3c2N1CC3	.	.	.	-7	.	1	.	.	.	.
Cn1c(N)c(C(=O)COC(=O)c2cc(C(F)(F)F)nc3ccccc23)c(=O)n(Cc2ccccc2)c1=O	-2	-2	1	-5	1	6	.	.	.	.
Cc1nc(Nc2ccncc2)c2oc3ccccc3c2n1	45*	0	4	-11	1	3	-3	-2	-6	57*
CCc1ccc(-c2nc(CN3CCC(C(=O)N4CCN(c5ccccn5)CC4)CC3)c(C)o2)cc1	-2	-2	0	-8	1	-1	.	.	.	.
Cc1nn2c(N3CCN(CCO)CC3)c3c(nc2c1-c1ccccc1)CCCC3	37*	-3	0	6	1	-2	-4	-4	-7	59*
COC(=O)c1c(NC(=O)C(=O)NCCCN2CCOCC2)sc2c1CCC2	14*	-2	.	-6	.	2	-2	1	-9	25*
COc1ccc(OCCC(=O)OCC(=O)Nc2cccc(S(=O)(=O)N3CCCCC3)c2)cc1	.	.	.	3	.	-3	.	.	.	.
Cc1cc(O)c2c(-c3ccccc3)cc(=O)oc2c1	-3	-7	6	24	3	17	.	.	.	.
CCOc1ccc(S(=O)(=O)NC(Cc2c[nH]c3ccccc23)C(=O)O)cc1 (stereo not drawn)	-1	-3	.	3	.	-3	.	.	.	.
CCOC(=O)c1cc(-c2ccc(/C=N\n3cnnc3)o2)ccc1Cl	57*	0	0	1	0	-2	-3	-4	-6	78*
CCOC(=O)c1sc(NC(=O)CCN2CCN(C)CC2)c(C(=O)OCC)c1C	16*	-2	1	-4	1	-1	-3	1	-7	48*
CCCNC(=O)C1CN(C(=O)c2nn(Cc3ccccc3)c(=O)c3ccccc23)c2ccccc2O1 (stereo not drawn)	.	.	.	12	.	-1	.	.	.	.
CSc1nnc2c3cc(F)ccc3n(Cc3ccccc3)c2n1	.	.	.	-37	.	2	.	.	.	.
CCOc1ccccc1Nc1cc(C)nc2nc(C)nn12	15*	-4	-1	-5	0	-1	-2	-1	0.5*	28*
Cc1ccc(Nc2c3c(nc4ncnn24)CCC3)cc1	17*	-1	-2	7	0	-3	-3	1	-5	24*
CCc1nc(Nc2ccncc2)c2oc3ccccc3c2n1	44*	1	-1	-19	1	4	-3	2	-6	54*
COc1ccc(/C=C2\CCCc3c2nc2ccccc2c3C(=O)OCC(=O)c2c(N)n(C)c(=O)n(C)c2=O)cc1	14*	0	3	.	0	.	-3	3	-6	6
CC(=NCCCn1ccnc1)c1c(C)[nH]n(-c2ccc([N+](=O)[O-])cc2)c1=O	13*	-2	1	14	2	5	-2	-16	-3	34*
Cc1nc(Cl)c(C(=O)NCCc2ccccc2)c(C)c1[N+](=O)[O-]	0	-1	.	3	.	1	.	.	.	.
Cc1cc(-c2nnnn2-c2cc(Cl)cc(Cl)c2)no1	0	-3	1	0	1	2	.	.	.	.
Nc1nc(/C=C/c2cccnc2)nc(-c2ccccc2O)n1	23*	-1	-1	-16	1	1	-3	-4	-7	60*
SMILES	VIM-2 inhibitor	IMP-1 inh-1	zfTRPN1 agonist	CRFBP-R2 block	TRPML3 ag	CRFR2-BP ag	IMP-1 inh-2	VIM-2 FRET ctr	TEM-1 inh	VIM-2 inh conf
CCNC(=O)CC1C(=O)N(c2cccc(C)c2)C(=O)N1CCC(C)C (stereo not drawn)	-2	-1	.	-5	.	1	.	.	.	.
COc1cc(/C=N/NC(=O)c2ccccc2O)ccc1OC(=O)CC1SC(=O)NC1=O (stereo not drawn)	-2	-3	0	8	0	1	.	.	.	.
CCCn1c(=O)c2ccccc2n2c(SCC(=O)c3ccccc3)nnc12	-4	-6	1	11	0	1	.	.	.	.
COc1ccc(-c2cc(C(=O)OCC(=O)c3c(N)n(C)c(=O)n(C)c3=O)c3ccccc3n2)cc1	-2	-2	-1	-6	0	-1	.	.	.	.
O=C(Cn1c2ccccc2c2nc3n(c(=O)c21)CCCS3)Nc1ccccc1	1	0	.	8	.	0	.	.	.	.
COc1ccc(NC(=O)c2ccc(NC(=O)c3ccncc3)cc2)cc1	-2	0	.	-4	.	6	.	.	.	.
CCCc1cc(=O)oc2c(C)c(OCC(=O)NCCCn3ccnc3)ccc12	16*	-1	.	-2	.	-1	-2	-12	-5	27*
CC(=O)Nc1ccc(NC(=O)C(C)OC(=O)CCCOc2ccc(Cl)cc2C)cc1 (stereo not drawn)	.	.	.	24	.	0	.	.	.	.
CN1CCN(c2ccc(-c3ccc4ccccc4n3)cc2)CC1	68*	-2	2	-27	2	4	-2	3	-5	81*
C[n+]1ccc(/C=N/Nc2nc(Cl)c(C#N)c(Cl)c2Cl)cc1	43*	-8	4	6	3	1	-9	34*	-13	53*
Cc1cc(NCCCCO)n2c(nc3ccccc32)c1C#N	19*	-2	0	-20	0	-2	-3	-10	-7	40*
COc1ccc(C2=Nn3c(nnc3-c3ccccc3OC)SC2)cc1OC	14*	-1	0	35	-1	-1	-3	2	-6	27*
Cc1ccc(S(=O)(=O)N2CCN(S(C)(=O)=O)C2C)cc1 (stereo not drawn)	.	.	.	3	.	0	.	.	.	.
